Consider 16 compounds from ChEMBL document CHEMBL4130621, “Structure-Activity Relationship Studies with Tetrahydroquinoline Analogs as EPAC Inhibitors” (ACS Med Chem Lett, 2017).

pIC50: −log10 of the molar value. The source made the active and inactive calls. No cut-off for these calls is given here. Some results are limits rather than exact numbers.

The target of one test is T1, Rap guanine nucleotide exchange factor 3 (Homo sapiens) (UniProt O95398).
T1 sequence (whole entry): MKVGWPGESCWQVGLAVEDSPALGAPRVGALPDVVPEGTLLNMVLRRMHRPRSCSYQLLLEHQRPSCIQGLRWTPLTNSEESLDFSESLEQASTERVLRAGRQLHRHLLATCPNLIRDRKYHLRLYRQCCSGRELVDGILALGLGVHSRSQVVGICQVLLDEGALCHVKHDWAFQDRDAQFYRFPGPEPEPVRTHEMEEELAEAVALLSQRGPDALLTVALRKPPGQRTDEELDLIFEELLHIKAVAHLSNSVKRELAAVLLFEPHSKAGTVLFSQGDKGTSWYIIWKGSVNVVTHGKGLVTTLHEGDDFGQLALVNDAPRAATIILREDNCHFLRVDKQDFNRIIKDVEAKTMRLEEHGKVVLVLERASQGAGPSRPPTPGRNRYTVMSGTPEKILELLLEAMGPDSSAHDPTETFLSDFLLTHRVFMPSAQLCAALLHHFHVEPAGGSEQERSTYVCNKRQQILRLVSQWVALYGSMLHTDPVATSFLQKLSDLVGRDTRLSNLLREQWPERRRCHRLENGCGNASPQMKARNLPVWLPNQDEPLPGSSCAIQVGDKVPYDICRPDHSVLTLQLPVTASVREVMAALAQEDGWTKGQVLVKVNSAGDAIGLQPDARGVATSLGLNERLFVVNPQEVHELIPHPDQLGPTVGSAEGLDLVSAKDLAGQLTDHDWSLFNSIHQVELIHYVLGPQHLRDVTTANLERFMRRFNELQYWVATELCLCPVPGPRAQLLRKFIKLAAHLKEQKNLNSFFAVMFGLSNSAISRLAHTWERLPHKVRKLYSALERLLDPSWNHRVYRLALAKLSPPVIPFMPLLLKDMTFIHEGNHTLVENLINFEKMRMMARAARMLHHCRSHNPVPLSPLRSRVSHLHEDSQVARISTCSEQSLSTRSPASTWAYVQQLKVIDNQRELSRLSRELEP
Description: Inhibition of recombinant human GST-tagged EPAC1 (149 to 881 residues) expressed in Escherichia coli Rosetta 2(DE3) assessed as reduction in guanine nucleotide exchange activity at 10 uM using BODIPY-labeled GDP loaded Rap1A by fluorescence assay relative to control. In outline: (§1)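 EPAC1 was stimulated with the analog present at 10 or 50 μM. Activity was then measured as guanine nucleotide exchange factor activity toward Rap1 in a BODIPY-GDP-based assay, used as a screen.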
Turning to `CC1CCc2c(cc(Br)c(F)c2Br)N1C=O` (centres undefined), the inhibition came out at 58.1%.

Consider `C[C@H]1CCc2c(ccc(F)c2Br)N1C=O`, for which the inhibition result was “Active”.

Turning to `C[C@@H]1CCc2c(ccc(F)c2Br)N1C=O`, the inhibition result is “Active”.

For `C[C@H]1CCc2cc(F)ccc2N1C=O`, the inhibition entry is “Active”.

For the compound `CC1CCc2c(cc(Br)c(F)c2Br)N1` (centres undefined), the inhibition turned out to be 40.8%.

In the case of `CC1CCc2cc(F)ccc2N1C=O` (centres undefined), the inhibition was 5.3%.

`CC(=O)N1c2cc(Br)c(F)c(Br)c2CCC1C` (centres undefined): the inhibition was found to be 8.7%.

Regarding `CC1CCc2c(ccc(F)c2Br)N1C=O` (centres undefined), the inhibition came to 15.8%.

Take `C[C@H]1CCc2c(cc(Br)c(F)c2Br)N1`: the inhibition result is “Active”.

Take `CC1CCc2c(Br)c(F)c(Br)c(Br)c2N1C=O` (centres undefined): the inhibition came out at 23.6%.

`C[C@@H]1CCc2cc(F)ccc2N1C=O`: the inhibition result was “Active”.

As to `C[C@@H]1CCc2c(cc(Br)c(F)c2Br)N1`, the inhibition entry is “Active”.

The next test deals with T1, Rap guanine nucleotide exchange factor 3 (Homo sapiens). Description: Inhibition of recombinant human GST-tagged EPAC1 (149 to 881 residues) expressed in Escherichia coli Rosetta 2(DE3) assessed as reduction in guanine nucleotide exchange activity at 50 uM using BODIPY-labeled GDP loaded Rap1A by fluorescence assay relative to control. Summed up: as §1
On to `CC1CCc2c(cc(Br)c(F)c2Br)N1C=O` (centres undefined), for which the inhibition was determined as 88.3%.

For `CC1CCc2c(cc(Br)c(F)c2Br)N1` (centres undefined), the inhibition was 74.1%.

`CC1CCc2cc(F)ccc2N1C=O` (centres undefined): the inhibition is 5%.

For `CC(=O)N1c2cc(Br)c(F)c(Br)c2CCC1C` (centres undefined), the inhibition was 26.2%.

For `CC1CCc2c(ccc(F)c2Br)N1C=O` (centres undefined), the inhibition was found to be 42%.

For the compound `CC1CCc2c(Br)c(F)c(Br)c(Br)c2N1C=O` (centres undefined), the inhibition turned out to be 46%.

For another test, the target named is T2, Rap guanine nucleotide exchange factor 3 (Homo sapiens, UniProt O95398).
T2 sequence (O95398 whole entry): T1 sequence (whole entry)
In words: Inhibition of recombinant human GST-tagged EPAC1 (149 to 881 residues) expressed in Escherichia coli Rosetta 2(DE3) assessed as reduction in guanine nucleotide exchange activity using BODIPY-labeled GDP loaded Rap1A by fluorescence assay.
On to `C[C@@H]1CCc2c(cc(Br)c(F)c2Br)N1C=S`, for which the negative logarithm of the IC50 (pIC50) was 4.75.

Take `C[C@H]1CCc2c(cc(Br)c(F)c2Br)N1C=S`: the pIC50 is less than 4.00.

In the case of `C[C@H]1CCc2c(cc(Br)c(F)c2Br)N1C=O`, the pIC50 was 4.50.

In the case of `C[C@@H]1CCc2c(cc(Br)c(F)c2Br)N1C=O`, the pIC50 was 5.48.

In another test the target is Rap guanine nucleotide exchange factor 4 (Homo sapiens, UniProt Q8WZA2). In words: Inhibition of recombinant human GST-tagged EPAC2 expressed in Escherichia coli Rosetta 2(DE3) assessed as reduction in guanine nucleotide exchange activity using BODIPY-labeled GDP loaded Rap1A by fluorescence assay.
Chain of Rap guanine nucleotide exchange factor 4 (Q8WZA2 whole entry): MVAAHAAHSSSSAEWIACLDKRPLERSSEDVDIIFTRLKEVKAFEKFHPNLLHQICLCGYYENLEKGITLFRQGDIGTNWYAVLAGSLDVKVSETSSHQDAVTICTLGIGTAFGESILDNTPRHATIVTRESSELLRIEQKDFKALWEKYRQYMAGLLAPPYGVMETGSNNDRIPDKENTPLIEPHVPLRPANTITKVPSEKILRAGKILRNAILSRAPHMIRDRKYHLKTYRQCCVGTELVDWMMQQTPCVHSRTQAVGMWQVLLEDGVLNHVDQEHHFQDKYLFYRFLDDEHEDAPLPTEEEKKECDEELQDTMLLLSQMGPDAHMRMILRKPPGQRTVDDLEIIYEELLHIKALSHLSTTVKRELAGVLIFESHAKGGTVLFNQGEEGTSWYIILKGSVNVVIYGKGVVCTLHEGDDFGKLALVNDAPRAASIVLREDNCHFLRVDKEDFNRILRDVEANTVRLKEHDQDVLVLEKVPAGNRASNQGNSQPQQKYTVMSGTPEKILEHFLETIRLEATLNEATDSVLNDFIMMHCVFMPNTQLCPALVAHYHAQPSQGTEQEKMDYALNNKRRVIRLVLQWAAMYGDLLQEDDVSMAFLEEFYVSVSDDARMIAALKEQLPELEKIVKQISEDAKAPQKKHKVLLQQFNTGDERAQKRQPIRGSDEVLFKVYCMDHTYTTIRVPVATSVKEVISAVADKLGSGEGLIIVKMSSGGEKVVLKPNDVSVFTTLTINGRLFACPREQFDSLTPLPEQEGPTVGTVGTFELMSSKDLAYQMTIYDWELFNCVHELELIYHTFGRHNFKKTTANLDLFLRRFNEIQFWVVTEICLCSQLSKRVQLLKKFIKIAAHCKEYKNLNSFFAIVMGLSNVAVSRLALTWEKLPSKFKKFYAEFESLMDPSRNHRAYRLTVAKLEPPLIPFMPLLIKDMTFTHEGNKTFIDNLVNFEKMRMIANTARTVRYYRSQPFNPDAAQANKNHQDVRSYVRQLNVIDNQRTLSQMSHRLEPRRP
With `C[C@H]1CCc2c(cc(Br)c(F)c2Br)N1C=O`, the pIC50 is 4.77.

With `C[C@@H]1CCc2c(cc(Br)c(F)c2Br)N1C=O`, the pIC50 is 4.65.

The inhibition is the drop in the measured response relative to a control, in per cent. In general, pIC50 refers to −log10 of the IC50, conventionally taken in molar units.
